# ChEMBL document CHEMBL1134359, “Design, synthesis, and evaluation of a novel pyrrolobenzodiazepine DNA-interactive agent with highly efficient cross-linking ability and potent cytotoxicity” (J Med Chem, 2001)
# Tests used:
# CH1 [1] = test: Inhibition of cell growth in human ovarian carcinoma cell line (CH1-cis-R,cisplatin resistant) using the 96 hour continuous exposure sulforhodamine B (SRB) growth delay assay; format: functional, cell-based; details: CH1cisR
# Summary of the method: (§1)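 Human ovarian lines seeded in 96-well plates and left to attach overnight. Compounds dissolved in DMSO (20 mM stock), diluted in medium, added to quadruplicate wells at final 2.5 nM–100 μM; continuous exposure 96 h at 37 °C. Cells fixed in 10% TCA, stained with 0.4% SRB, dye taken up in 10 mM Tris, A540 read. IC50 taken relative to 8 untreated wells.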
# K562 = test: Inhibition of cell growth by 50% in human leukemia cell line (K562) was determined using microculture tetrazolium (MTT) assay.; format: functional, cell-based
# Summary of the method: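 K562 human leukaemia cells given drug for 1 h; growth then measured by MTT assay; IC50 is the dose giving 50% growth inhibition versus drug-free controls.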
# Nucleic Acid [2] = test: The concentration of compound required for 50% cross linking of plasmid pBR322 DNA was investigated using an assay involving linear double stranded DNA; format: functional
# Summary of the method: (§2)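 pBR322 cut with HindIII, dephosphorylated, then 5'-end-labelled with [γ-32P]ATP by T4 kinase; about 10 ng per reaction. Drug at 0.001–10 μM in 25 mM triethanolamine/1 mM EDTA, pH 7.2, 37 °C, 2 h. Stopped, then ethanol-precipitated; strands separated in 30% DMSO at 90 °C for 2 min; run on neutral 0.8% agarose. Autoradiograph read by laser densitometry; XL50 is the dose giving 50% double-stranded (cross-linked) DNA.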
# [3] = (§3) Ratio of IC50 against A2780cisR (cisplatin resistant) to the IC50 of parent; format: functional
# [4] = (§4) Ratio of IC50 against human ovarian carcinoma cell line (CH1)cisR (cisplatin resistant) to the IC50 of parent; format: functional
# A2780 [5] = test: Inhibition of cell growth in human ovarian carcinoma cell line (A2780) using the 96 hour continuous exposure sulforhodamine B (SRB) growth delay assay; format: functional, cell-based; summary of the method: as §1
# CH1 [6] = test: Inhibition of cell growth in human ovarian carcinoma cell line (CH1) was determined using the 96 hour continuous exposure sulforhodamine B (SRB) growth delay assay.; format: functional, cell-based; details: CH1, 96 h; summary of the method: as §1
# SK-OV-3 = test: Inhibition of cell growth in human ovarian carcinoma cell line(SKOV-3) using the 96 hour continuous exposure sulforhodamine B (SRB) growth delay assay; format: functional, cell-based; summary of the method: as §1
# A2780 [7] = test: Growth inhibition in human ovarian carcinoma cell line (A2780cisR,cisplatin-resistant) using the 96 hour exposure sulforhodamine B (SRB) growth delay assay; format: functional, cell-based; details: A2780, 96 h; summary of the method: as §1
# A2780 [8] = test: Inhibition of cell growth in human ovarian carcinoma cell line (A2780cisR,cisplatin-resistant)using the 96 hour continuous exposure sulforhodamine B (SRB) growth delay assay; format: functional, cell-based
# Summary of the method: (§5)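 Cells seeded in growth medium and allowed to attach overnight, then given drug (20 mM DMSO stock diluted in medium) in quadruplicate wells at final 100 μM to 2.5 nM for 96 h at 37 °C. Fixed with 10% trichloroacetic acid on ice, stained 0.4% sulforhodamine B, dye solubilised in 10 mM Tris base, absorbance 540 nm; IC50 from concentration versus % absorbance against 8 untreated wells.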
# CH1 [9] = test: Inhibition of cell growth in human ovarian carcinoma cell line (CH1-cis-R,cisplatin resistant) using the 96 hour exposure sulforhodamine B (SRB) growth delay assay; format: functional, cell-based; summary of the method: as §5
# A2780cisR = test: as §3; format: functional
# carcinoma cell line = test: as §4; format: functional
# Nucleic Acid [10] = test: Concentration of compound required for 50% cross linking of plasmid pBR322 DNA was investigated using an assay involving linear double stranded DNA; format: functional; summary of the method: as §2
Molecule,IC50 (CH1 [1]),IC50 (K562),XL50 (Nucleic Acid [2]),Ratio [3],Ratio [4],IC50 (CH1 [6]),"IC50 (SK-OV-3; Homo sapiens, SK-OV-3, 96 h)",further results
COc1cc2c(cc1OCCCOc1cc3c(cc1OC)C(=O)N1CCC[C@H]1C=N3)N=C[C@@H]1CCCN1C2=O [DSB-120],0.022 µM,0.25 µM,0.055 µM,29.2,0.7,,,
C=C1C[C@H]2C(=O)Nc3cc(OCCCOc4cc5c(cc4OC)C(=O)N4CC(=C)C[C@H]4C(=O)N5)c(OC)cc3C(=O)N2C1,2.9 µM,,,4.4,3.5,0.57 µM,28 µM,"IC50 (A2780 [5]; Homo sapiens, A2780, 96 h): 2.5 µM; IC50 (A2780 [7]): 11 µM"
CISPLATIN [listing 1 of 2 here],,,,,,,,IC50 (A2780 [8]): 8.4 µM; IC50 (A2780 [5]; a2780): 0.265 µM; IC50 (CH1 [9]): 1.1 µM; IC50 (SK-OV-3; sk-ov-3): 10.5 µM
C=C1C[C@H]2C=Nc3cc(OCCCOc4cc5c(cc4OC)C(=O)N4CC(=C)C[C@H]4C=N5)c(OC)cc3C(=O)N2C1 [SJG-136],0.0006 µM,0.0425 µM,0.045 µM,1.1,5,0.00012 µM,0.0091 µM,
CISPLATIN [listing 2 of 2 here],,,,,,,,Ratio (A2780cisR): 32; Ratio (carcinoma cell line): 6.1
N[C@@H](Cc1ccc(N(CCCl)CCCl)cc1)C(=O)O,,,,,,,,XL50 (Nucleic Acid [10]): 20 µM
